Nine compounds from ChEMBL document CHEMBL3046448, “Design and syntheses of novel phthalazin-1(2H)-one derivatives as acetohydroxyacid synthase inhibitors” (J Agric Food Chem, 2006) can be followed below.

As usually defined, the Ki is the dissociation constant of the complex between target and ligand, obtained from inhibition or displacement. The low end stands for tighter binding, the high end for weaker binding.

In experiment [1] the test system is Brassica juncea. The experiment can be described thus: Herbicidal activity against Brassica juncea assessed as growth inhibition at 150 g ai/ha applied as pre-emergence treatment 24 hr after weeds seeds sowing under green house conditions measured 15 days post compound treatment. It counts as functional. To be noted: read-out: GI. In a few lines:
(§1)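 Pre-emergence spray applied 24 h after sowing weeds in pots in a greenhouse. Clay soil: pH 6.5, 1.6% organic matter, 37.3% clay, CEC 12.1 cmol/kg. Formulation: 100 g/L emulsified concentrate (DMF solvent, TW-80 emulsifier) diluted with water to 150 g ai/ha. Untreated and DMF-treated controls. Growth inhibition judged visually at 15 days: ++ >80%, + 50-80%, − <50%.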

In experiment [2] the test system is Amaranthus retroflexus. The experiment can be described thus: Herbicidal activity against Amaranthus retroflexus assessed as growth inhibition at 150 g ai/ha applied as pre-emergence treatment 24 hr after weeds seeds sowing under green house conditions measured 15 days post compound treatment. It counts as functional. To be noted: read-out: GI. Summed up: as §1

The target in experiment [3] is T1, Acetolactate synthase, chloroplastic (Arabidopsis thaliana, UniProt P17597).
T1 sequence (P17597 whole entry): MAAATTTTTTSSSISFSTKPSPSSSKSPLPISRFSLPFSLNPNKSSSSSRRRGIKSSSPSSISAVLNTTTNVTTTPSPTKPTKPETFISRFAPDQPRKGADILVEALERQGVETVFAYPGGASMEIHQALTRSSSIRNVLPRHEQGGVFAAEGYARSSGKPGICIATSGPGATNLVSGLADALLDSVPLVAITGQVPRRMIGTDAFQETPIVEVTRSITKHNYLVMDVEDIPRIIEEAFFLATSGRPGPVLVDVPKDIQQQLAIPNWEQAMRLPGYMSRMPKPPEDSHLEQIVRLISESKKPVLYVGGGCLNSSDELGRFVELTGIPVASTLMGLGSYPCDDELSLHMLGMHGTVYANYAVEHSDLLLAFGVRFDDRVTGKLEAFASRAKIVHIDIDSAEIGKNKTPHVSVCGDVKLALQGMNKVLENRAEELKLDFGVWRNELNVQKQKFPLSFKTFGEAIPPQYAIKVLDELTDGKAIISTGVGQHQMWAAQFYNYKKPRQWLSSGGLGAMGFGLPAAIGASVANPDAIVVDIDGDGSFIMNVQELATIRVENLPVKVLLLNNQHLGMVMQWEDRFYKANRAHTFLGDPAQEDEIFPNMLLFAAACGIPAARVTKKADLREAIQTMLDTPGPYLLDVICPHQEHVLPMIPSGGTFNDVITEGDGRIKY
The experiment can be described thus: Inhibition of wild type Arabidopsis thaliana acetohydroxyacid synthase.

Experiment [4] relates to Setaria viridis. Briefly: Herbicidal activity against Setaria viridis (green foxtail) assessed as growth inhibition at 150 g ai/ha applied as post-emergence treatment under green house conditions measured 15 days post compound treatment. Type of experiment: functional. The following applies: 360 h, read-out: GI. Summed up: (§2)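 Monocot weeds grown in pots in a greenhouse and sprayed post-emergence at the one-leaf stage. Clay soil: pH 6.5, 1.6% organic matter, 37.3% clay, CEC 12.1 cmol/kg. Formulation: 100 g/L emulsified concentrate (DMF, TW-80) diluted with water to 150 g ai/ha. Untreated and DMF controls included. Growth inhibition scored visually after 15 days: ++ >80%, + 50-80%, − <50%.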

The test system of experiment [5] is Echinochloa crus-galli. The experiment can be described thus: Herbicidal activity against Echinochloa crus-galli (barnyard grass) assessed as growth inhibition at 150 g ai/ha applied as pre-emergence treatment 24 hr after weeds seeds sowing under green house conditions measured 15 days post compound treatment. Type of experiment: functional. The following applies: read-out: GI. Summed up:
as §1

Experiment [6] has as its system Setaria viridis. The experiment can be described thus: Herbicidal activity against Setaria viridis (green foxtail) assessed as growth inhibition at 150 g ai/ha applied as pre-emergence treatment 24 hr after weeds seeds sowing under green house conditions measured 15 days post compound treatment. Type of experiment: functional. To be noted: read-out: GI. Summed up: as §1

The test system of experiment [7] is Echinochloa crus-galli. The experiment can be described thus: Herbicidal activity against Echinochloa crus-galli (barnyard grass) assessed as growth inhibition at 150 g ai/ha applied as post-emergence treatment under green house conditions measured 15 days post compound treatment. It counts as functional. The following applies: 360 h, read-out: GI. In a few lines:
as §2

Experiment [8] deals with Digitaria sanguinalis. Briefly: Herbicidal activity against Digitaria sanguinalis (hairy crabgrass) assessed as growth inhibition at 150 g ai/ha applied as post-emergence treatment under green house conditions measured 15 days post compound treatment. Type of experiment: functional. The following applies: 360 h, read-out: GI. Summed up: as §2
In experiment [9] the test system is Amaranthus retroflexus. The experiment can be described thus: Herbicidal activity against Amaranthus retroflexus assessed as growth inhibition at 150 g ai/ha applied as post-emergence treatment under green house conditions measured 15 days post compound treatment. Type of experiment: functional. To be noted: 360 h, read-out: GI. Summed up:
(§3)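 Post-emergence spray on pot-grown dicot weeds at the two-leaf stage in a greenhouse. Clay soil: pH 6.5, 1.6% organic matter, 37.3% clay, CEC 12.1 cmol/kg. Formulation: 100 g/L DMF/TW-80 emulsified concentrate, water-diluted to 150 g ai/ha. Untreated and DMF solvent controls. Visual inhibition rating at 15 days: ++ >80%, + 50-80%, − <50%.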

Experiment [10] relates to Chenopodium album. The experiment can be described thus: Herbicidal activity against Chenopodium album assessed as growth inhibition at 150 g ai/ha applied as pre-emergence treatment 24 hr after weeds seeds sowing under green house conditions measured 15 days post compound treatment. The following applies: read-out: GI. Type of experiment: functional. Summed up:
as §1

The subject of experiment [11] is Chenopodium album. Briefly: Herbicidal activity against Chenopodium album assessed as growth inhibition at 150 g ai/ha applied as post-emergence treatment under green house conditions measured 15 days post compound treatment. The following applies: 360 h, read-out: GI. It counts as functional. In a few lines: as §3
The test system of experiment [12] is Digitaria sanguinalis. Briefly: Herbicidal activity against Digitaria sanguinalis (hairy crabgrass) assessed as growth inhibition at 150 g ai/ha applied as pre-emergence treatment 24 hr after weeds seeds sowing under green house conditions measured 15 days post compound treatment. It counts as functional. The following applies: read-out: GI. Summed up: as §1

Experiment [13] deals with Brassica juncea. Briefly: Herbicidal activity against Brassica juncea assessed as growth inhibition at 150 g ai/ha applied as post-emergence treatment under green house conditions measured 15 days post compound treatment. Type of experiment: functional. The following applies: 360 h, read-out: GI. Summed up:
as §3

In the case of `CCc1ccc(C(=O)n2nc(C)c3cccc(Oc4nc(OC)cc(OC)n4)c3c2=O)cc1`, the inhibition of growth at 150 g/ha with Brassica juncea [1] is under 50%; in the experiment on Amaranthus retroflexus [2] it was under 50%; with Setaria viridis [4] it was 50%; in the experiment with Echinochloa crus-galli [5] it was under 50%; in the experiment with Setaria viridis [6], under 50%; in the experiment with Echinochloa crus-galli [7], 50%. Also, the inhibition of growth at 150 g/ha with Digitaria sanguinalis [8] was under 50%; in the experiment with Amaranthus retroflexus [9] it was over 80%; in the experiment with Chenopodium album [10], under 50%; in the experiment with Chenopodium album [11] it was 50%; in the experiment with Digitaria sanguinalis [12], under 50%; in the experiment on Brassica juncea [13], 50%. In [3], this compound gave a Ki of 710 µM.

Take `COc1cc(OC)nc(Oc2cccc3c(C)nn(Cc4ccc(Cl)cc4)c(=O)c23)n1`: the inhibition of growth at 150 g/ha in the experiment on Brassica juncea [1], in the experiment on Amaranthus retroflexus [2], with Setaria viridis [4], with Echinochloa crus-galli [5], in the experiment with Setaria viridis [6] and in the experiment on Echinochloa crus-galli [7] was under 50% each time. For the same compound, the inhibition of growth at 150 g/ha with Digitaria sanguinalis [8], with Amaranthus retroflexus [9], in the experiment on Chenopodium album [10], with Chenopodium album [11], with Digitaria sanguinalis [12] and in the experiment with Brassica juncea [13] was under 50% in each case. For the same compound, in experiment [3], the Ki was 203 µM.

As for `CCn1nc(C)c2cccc(Oc3nc(OC)cc(OC)n3)c2c1=O`, the inhibition of growth at 150 g/ha in the experiment with Brassica juncea [1] was under 50%; with Amaranthus retroflexus [2], under 50%; in the experiment with Setaria viridis [4], over 80%; in the experiment on Echinochloa crus-galli [5], under 50%; with Setaria viridis [6], under 50%; in the experiment on Echinochloa crus-galli [7] it was over 80%. The inhibition of growth at 150 g/ha with Digitaria sanguinalis [8] is over 80%; in the experiment with Amaranthus retroflexus [9], over 80%; in the experiment with Chenopodium album [10], under 50%; in the experiment on Chenopodium album [11] it was 50%; in the experiment on Digitaria sanguinalis [12], under 50%; in the experiment on Brassica juncea [13], under 50%. Moreover, in [3], the affinity corresponds to a Ki of 1680 µM.

On to `COc1cc(OC)nc(Oc2cccc3c(C)nn(Cc4ccc(F)cc4F)c(=O)c23)n1`, for which the inhibition of growth at 150 g/ha in the experiment with Brassica juncea [1] was under 50%; in the experiment on Amaranthus retroflexus [2], under 50%; in the experiment on Setaria viridis [4] it was 50%; in the experiment on Echinochloa crus-galli [5], under 50%; with Setaria viridis [6], under 50%; in the experiment on Echinochloa crus-galli [7], 50%. In addition, the inhibition of growth at 150 g/ha with Digitaria sanguinalis [8] was under 50%; in the experiment with Amaranthus retroflexus [9], over 80%; with Chenopodium album [10], under 50%; with Chenopodium album [11], under 50%; in the experiment with Digitaria sanguinalis [12], under 50%; in the experiment on Brassica juncea [13], 50%. Also, the Ki in experiment [3] was determined as 1040 µM.

Consider `COc1cc(OC)nc(Oc2cccc3c(C)nn(Cc4ccc(Br)cc4)c(=O)c23)n1`, for which the inhibition of growth at 150 g/ha with Brassica juncea [1], in the experiment on Amaranthus retroflexus [2], in the experiment with Setaria viridis [4], in the experiment on Echinochloa crus-galli [5], in the experiment with Setaria viridis [6] and in the experiment with Echinochloa crus-galli [7] was under 50% throughout. Moreover, the inhibition of growth at 150 g/ha in the experiment on Digitaria sanguinalis [8], in the experiment with Amaranthus retroflexus [9], with Chenopodium album [10], in the experiment on Chenopodium album [11], in the experiment with Digitaria sanguinalis [12] and with Brassica juncea [13] was under 50% each time. The Ki in experiment [3] was found to be 310 µM.

In the case of `COc1cc(OC)nc(Oc2cccc3c(C)nn(Cc4cccc(F)c4)c(=O)c23)n1`, the inhibition of growth at 150 g/ha with Brassica juncea [1], with Amaranthus retroflexus [2], in the experiment with Setaria viridis [4], in the experiment on Echinochloa crus-galli [5], with Setaria viridis [6] and with Echinochloa crus-galli [7] was under 50% throughout. The inhibition of growth at 150 g/ha with Digitaria sanguinalis [8], in the experiment on Amaranthus retroflexus [9], in the experiment on Chenopodium album [10], in the experiment with Chenopodium album [11], with Digitaria sanguinalis [12] and in the experiment on Brassica juncea [13] was under 50% in each case. In addition, in [3], the inhibition constant Ki came to 1400 µM.

`COc1cc(OC)nc(Oc2cccc3c(C)nn(Cc4cccc(Br)c4)c(=O)c23)n1`: the inhibition of growth at 150 g/ha in the experiment with Brassica juncea [1] is under 50%; with Amaranthus retroflexus [2] it was under 50%; in the experiment on Setaria viridis [4] it was 50%; in the experiment with Echinochloa crus-galli [5] it was under 50%; in the experiment on Setaria viridis [6] it was under 50%; in the experiment on Echinochloa crus-galli [7], 50%. Further, the inhibition of growth at 150 g/ha in the experiment with Digitaria sanguinalis [8] is 50%; in the experiment with Amaranthus retroflexus [9], over 80%; in the experiment on Chenopodium album [10] it was under 50%; with Chenopodium album [11] it was under 50%; in the experiment with Digitaria sanguinalis [12], under 50%; in the experiment on Brassica juncea [13] it was 50%. In [3], this compound came in with a Ki of 759 µM.

Take `COc1cc(OC)nc(Oc2cccc3c(C)nn(Cc4ccccc4Br)c(=O)c23)n1`: the inhibition of growth at 150 g/ha in the experiment with Brassica juncea [1], in the experiment on Amaranthus retroflexus [2], in the experiment with Setaria viridis [4], in the experiment on Echinochloa crus-galli [5], in the experiment with Setaria viridis [6] and with Echinochloa crus-galli [7] was under 50% each time. The inhibition of growth at 150 g/ha with Digitaria sanguinalis [8], in the experiment on Amaranthus retroflexus [9], with Chenopodium album [10], in the experiment with Chenopodium album [11], with Digitaria sanguinalis [12] and in the experiment on Brassica juncea [13] was under 50% throughout. The compound also registered an inhibitory constant (Ki) in experiment [3] of 362 µM.

For `CO/N=C(/C)c1cccc(Oc2nc(OC)cc(OC)n2)c1C(=O)OC` [PYRIMINOBAC-METHYL], the inhibition of growth at 150 g/ha is under 50% with Brassica juncea [1]; under 50% with Amaranthus retroflexus [2]; under 50% in the experiment with Echinochloa crus-galli [5]; under 50% with Setaria viridis [6]; over 80% in the experiment on Echinochloa crus-galli [7]; over 80% with Digitaria sanguinalis [8]. Further, the inhibition of growth at 150 g/ha in the experiment on Amaranthus retroflexus [9] is over 80%; in the experiment on Chenopodium album [10], under 50%; in the experiment on Chenopodium album [11], over 80%; in the experiment with Digitaria sanguinalis [12] it was under 50%. In experiment [3], this compound registered a Ki of 49 µM.
